Molecules are shown by their SMILES. Out of some 360,000 compounds screened, about 3,600 (1%) were called active.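 How the source made its calls: active means activation above the mean activation of all test compounds in the run plus 3 SD (cut at about 38% in these data); inactive means the rest.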 The sample as a whole holds a higher share of actives than the screen did.

Chain of Trace amine-associated receptor 1 (Homo sapiens) (Q96RJ0 whole entry, looked up): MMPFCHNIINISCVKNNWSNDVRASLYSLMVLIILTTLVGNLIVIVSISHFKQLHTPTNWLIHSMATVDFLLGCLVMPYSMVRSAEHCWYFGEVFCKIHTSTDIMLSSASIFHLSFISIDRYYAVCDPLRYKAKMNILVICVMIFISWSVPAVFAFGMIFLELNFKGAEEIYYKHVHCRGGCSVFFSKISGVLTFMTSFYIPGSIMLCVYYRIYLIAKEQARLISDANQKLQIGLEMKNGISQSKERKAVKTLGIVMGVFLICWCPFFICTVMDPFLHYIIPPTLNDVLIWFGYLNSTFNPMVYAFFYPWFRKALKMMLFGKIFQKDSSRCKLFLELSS

This assay has as its target Trace amine-associated receptor 1 (Homo sapiens) (UniProt Q96RJ0). As to the kind of experiment: human TAAR1 agonists, primary screen, Fluo-8 calcium fluorescence, CHO RD-HGA16 cells (AID 624467). To be noted: CHO RD-HGA16 TAAR1, Fluo-8 calcium fluorescence; at 3 µM; stronger effect = higher value; vehicle wells 0%, saturating PEA agonist 100%. The essentials:
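Repeats: no replicates (n 1) | Material: CHO-derived RD-HGA16 cells with stable Gα16 and human TAAR1 | Technique: Kinetic Fluo-8 calcium fluorescence | Schedule: 17-24 h seeding, 75 min 37 °C dye, 30 min RT | Evaluation: % activation from peak over basal fluorescence ratio, DMSO-to-PEA scaled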
As to `Cc1ccc(NS(=O)(=O)c2ccc3c(c2)oc(=O)n3C)c(C)c1`, the activation is 3.17% (inactive).

With `O=[N+]([O-])c1ccccc1OCCCCN1CCCCC1`, the activation is 7.82% (inactive).

For the compound `O=C(NCC(c1ccco1)N1CCc2ccccc2C1)c1ccccc1Cl` (stereo unspecified), the activation is 12.4% (inactive).

Turning to `CSc1ccc(CCNC(=O)C2CCN(c3nnc(-n4cccc4)s3)CC2)cc1`, the activation is -0.88% (inactive).

`COc1ccc(CCNCc2c(-c3ccccc3)n(C)c3ccccc23)cc1`: the activation was 37.6% (active).

In the case of `N#Cc1ccc(OCCCN2CCC(C(O)(c3ccccc3)c3ccccc3)CC2)c(F)c1`, the activation is 51% (active).

`COCCn1nnnc1C(c1cc2ccc(OC)cc2[nH]c1=O)N1CCc2ccccc2C1` (stereo unspecified): the activation was 5.6% (inactive).

Take `COc1ccc(C2c3ccc(O)cc3Oc3ncn(CCCO)c(=N)c32)cc1OC` (stereo unspecified): the activation was 0.73% (inactive).

As for `COc1cc(OC)cc(C(=O)NC(C(=O)N2CCC2)C(C)C)c1` (stereo unspecified), the activation is 0.84% (inactive).

As to `NC(=O)C1=C[C@@H](c2csc3ccccc23)C[C@@H](OCc2ccc(CO)cc2)O1`, the activation is 22.2% (inactive).

With `COc1ccc(N(C)C(=O)C2CCN(S(=O)(=O)c3cccc4nsnc34)CC2)cc1`, the activation is 2.99% (inactive).

Regarding `Oc1ccccc1CNc1ncc(Br)cc1Br`, the activation is 4.29% (inactive).

Consider `COc1cccc(CNC(=O)[C@H]2CCCN2C(=O)[C@H]2CCCN2C(=O)c2ccc(F)cc2)c1`, for which the activation is -0.3% (inactive).

Take `CCCCCc1c(Cc2ccccc2)ncn1CCc1ccccc1OC`: the activation was 62.8% (active).

Take `CC(=NNC(N)=O)c1ccc(Cl)c(-n2cccc2)c1`: the activation was 0.51% (inactive).

With `NC(=O)c1cc(-c2cccnc2)nc2ccc(Br)cc12`, the activation is 0.6% (inactive).

Consider `CC(=O)N1Cc2cc(C(=O)NCc3cccc(F)c3)nc(-c3cccc(C4=CCCC4)c3)c2[C@H]1CCO`, for which the activation is 1.95% (inactive).

As for `Cc1ccc2nc(-c3ccc(CN4CCC(n5cc(-c6ccccc6)[nH]c5=O)CC4)cc3)c(-c3ccccc3)nc2c1`, the activation was 1.53% (inactive).

Consider `COCCCN(C(=O)CSCc1ccc(C)cc1)c1c(N)n(Cc2ccccc2)c(=O)[nH]c1=O`, for which the activation was 0.76% (inactive).

For `Cc1cc(NCCc2c[nH]c3ccccc23)ccc1Oc1cccnc1`, the activation was -0.68% (inactive).

For the compound `COc1ccccc1CCNS(=O)(=O)c1cn(C)nc1C`, the activation was 4.37% (inactive).

With `Cc1ccc(S(=O)(=O)N(CC(=O)N2CCc3ccccc3C2)c2cccc(Cl)c2)cc1`, the activation was 49.8% (active).

As to `Cc1ccc(N2C(=O)C(NC(=O)c3c(F)cccc3F)(C(F)(F)F)C3=C2CC(C)(C)CC3=O)cc1` (stereo unspecified), the activation was 0.87% (inactive).

Turning to `COc1ccc(CNCCCn2cnc3c(OCc4ccccc4)ncnc32)cc1`, the activation was 2.67% (inactive).

On to `CC(C)CC(=O)NC(=S)NNC(=O)c1cccc([N+](=O)[O-])c1`, for which the activation is 20.7% (inactive).

`CC(=O)Nc1ccc(SC[C@H](Cc2ccccc2)N2CC[C@@H](C)CCC2=O)cc1`: the activation was 9.24% (inactive).

As for `O=C1C=C(c2ccc(Cl)cc2)C(=O)N1Nc1ccccc1`, the activation was 58.9% (active).

Regarding `CCOc1ccc(-n2c(SCC(=O)NC3CCS(=O)(=O)C3)nnc2-c2cccnc2)cc1` (stereo unspecified), the activation was -0.1% (inactive).

Consider `COc1ccc(S(=O)(=O)N2CCN(C(C)C(=O)Nc3ccc(C(C)C)cc3)CC2)cc1` (stereo unspecified), for which the activation is 0.11% (inactive).

Regarding `CC(C)(C)c1ccc(S(=O)(=O)NCC2CCN(C(=O)C(=O)c3cc4ccccc4o3)CC2)cc1`, the activation was -0.02% (inactive).

On to `CC(=O)C1=C(C)N(Cc2ccc(Cl)cc2)C(=S)NC1c1ccc(F)cc1` (stereo unspecified), for which the activation is -0.39% (inactive).

Turning to `O=C(N[C@H](C(=O)N1CCC[C@H]1C(=O)NCCc1ccccc1Cl)c1ccccc1)c1ccccc1`, the activation is 57.5% (active).

Turning to `Cc1noc(C)c1NC(=O)Nc1ccc2c(c1)C(=O)N([C@H](C)CO)C[C@H](C)[C@H](CN(C)Cc1ccncc1)OCCCC[C@@H](C)O2`, the activation is 2.28% (inactive).

On to `CCC1=Nc2cc(C(=O)NCCCN3CCOCC3)ccc2Sc2ccc(Br)cc21`, for which the activation was 9.87% (inactive).

For `O=[N+]([O-])c1cc(Cl)cc(/C=N/NC(=S)Nc2cc(S(=O)(=O)N3CCOCC3)ccc2Cl)c1O`, the activation is 0.47% (inactive).

For `Cc1cccc(CCNS(=O)(=O)c2ccc(S(=O)(=O)NC3CCCC3)cc2)c1`, the activation is 42.8% (active).

With `COc1ccc(C(=O)NC(=O)CSc2nnc(-c3ccco3)n2-c2ccccc2)cc1`, the activation is 1.34% (inactive).

Turning to `COc1ccccc1Cc1c(-c2ccc(Cl)cc2)nc2ccc(Cl)cn12`, the activation is -1.69% (inactive).

Regarding `CC(C)CNc1cccc2c1S(=O)(=O)N[C@H](C)CO2`, the activation was -0.59% (inactive).

Consider `COc1ccccc1-c1c(C#N)c(N)nc2c1CCC2`, for which the activation was -0.25% (inactive).

In the case of `N#CCSc1ccccc1NC(=O)CN1C(=O)NC(CCc2ccccc2)C1=O` (stereo unspecified), the activation is 4.54% (inactive).

In the case of `O=C1NC[C@@H](c2ccccc2)OC(=O)[C@H](Cc2ccc(F)cc2)CC/C=C/C[C@H]1CC(=O)N(CCO)Cc1ccccc1`, the activation was 42.6% (active).

Consider `CCCN1C(=O)C(Cc2nc3ccccc3c(=O)n2-c2ccccc2)c2cc(C)ccc21` (stereo unspecified), for which the activation is 13.8% (inactive).

For `CC1(C(=O)NS(=O)(=O)c2cccc(OC(F)F)c2)CCN1C(=O)COc1ccc(Cl)cc1` (stereo unspecified), the activation is 1.84% (inactive).

For `Cc1ccc2oc(=O)ccc2c1`, the activation is 0.04% (inactive).

Regarding `COCCNC(=O)C1CCN(C(=O)C2CC(=O)N(c3ccc(C)cc3)C2)CC1` (stereo unspecified), the activation is -0.76% (inactive).

For the compound `O=C(NNC(=S)NC(=O)c1cn(-c2ccccc2)nc1-c1ccccc1)c1ccncc1`, the activation was 118% (active).

For `COc1ccc(C(C(O)C(=O)c2c[nH]c3ccccc23)N2CCN(c3ccccc3)CC2)cc1` (stereo unspecified), the activation is 39.9% (active).

As for `O=C(Nc1n[nH]c(C(F)(F)F)n1)c1cccs1`, the activation was -0.13% (inactive).

For the compound `O=C(Nc1ccc(Cl)cc1)N1CCc2[nH]c3ccccc3c2C1`, the activation is 50.1% (active).

As for `CCCCNS(=O)(=O)CCNCc1ccccc1OC`, the activation is -1.08% (inactive).

For `CCc1c(-c2ccccc2OC)ncn1CCc1ccccc1OC`, the activation is 53% (active).

For `CCOc1ncccc1C(=O)OCC(=O)c1c[nH]c2ccccc12`, the activation was 14.1% (inactive).

On to `Cc1ccc(S(=O)(=O)n2nc(OC(=O)C(C)(C)C)cc2N)cc1`, for which the activation was 2.73% (inactive).

For the compound `Cc1cc(Br)cn2c(Cc3ccccc3C(F)(F)F)c(-c3ccc(C#N)cc3)nc12`, the activation was 0.31% (inactive).

On to `CCOC(=O)Cn1c2c(n(-c3ccc(F)cc3)c1=O)C=C(c1ccccc1)[C@@H](C)C(C(=O)N(C)C1CCCCC1)=C2`, for which the activation is -1.16% (inactive).

With `O=C(Nc1ccccc1)c1ccc2nsnc2c1`, the activation was -0.47% (inactive).

As for `CCCc1nnc(NC(=O)CCC(=O)N2CCN(S(=O)(=O)c3ccc(OC)cc3)CC2)s1`, the activation was 4.53% (inactive).

On to `COC(=O)[C@H](CCSC)NC(=O)Nc1ccc(OC)cc1`, for which the activation was -1.88% (inactive).

Take `C[C@H](O)[C@@H]1C(=O)N2CCc3c([nH]c4c(-c5ccc6c(c5)OCO6)cccc34)[C@@H]2C[C@@H]1N(C)C(=O)c1ccco1`: the activation was 14.6% (inactive).

With `O=C1Nc2ccccc2C1=NN=Cc1ccco1`, the activation was 0.51% (inactive).

(Values after PubChem BioAssay AID624467 (The Scripps Research Institute Molecular Screening Center, 2012).)
